Source: ChEMBL document CHEMBL4396954, “A click chemistry approach for the synthesis of cyclic ureido tethered coumarinyl and 1-aza coumarinyl 1,2,3-triazoles as inhibitors of Mycobacterium tuberculosis H37Rv and their in silico studies” (Bioorg Med Chem, 2019)
≈ marks a conversion by molar mass, not a printed value.

Columns and labels:
[1] = tested on: Mycobacterium tuberculosis; assay: Antitubercular activity against Mycobacterium tuberculosis H37Rv incubated for 5 days by microplate alamar blue assay; assay type: functional; conditions: 120 h
In short: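 M. tuberculosis H37Rv grown with compound in microplate Alamar Blue assay; plates sealed and incubated at 37 °C for five days. A 1:1 mix of Alamar Blue reagent and 10% Tween 80 was then added, followed by another 24 h. Blue was scored as no growth and pink as growth. MIC was the lowest concentration preventing blue-to-pink change.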

HEK293 = assay: Cytotoxicity against HEK293 cells assessed as cell viability incubated for 48 hrs by MTT assay; assay type: cell-based; conditions: Homo sapiens, HEK293, 48 h
In short: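 HEK293 cells seeded in 96-well plates and held overnight at 37 °C, 5% CO2, 95% humidity. Cells were treated with 500, 250, 125, 62.5, 31.25 and 15.625 (units not given) for 48 h, washed twice with phosphate buffer, then given MTT (5 mg/mL stock) for 4 h at 37 °C. Formazan was dissolved in DMSO and absorbance read at 570 nm.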

[2] = Chemical stability of compound in DMF at 5 x 10^-5 M incubated for 24 hrs by spectrometric analysis; assay type: physicochemical; conditions: 50 µM
In short: (§1)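 Compound stock prepared in DMF, then diluted with DMF or with buffers of pH 6–8 to 5 × 10⁻⁵ M. Samples were kept at room temperature. UV absorption and fluorescence emission spectra were recorded and their patterns compared over 24 h and 72 h.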

[3] = Chemical stability of compound in pH 6 to 8 buffer at 5 x 10^-5 M incubated for 24 hrs by spectrometric analysis; assay type: physicochemical; conditions: pH 6, 24 h, 50 µM; in short: as §1
[4] = Chemical stability of compound in DMF at 5 x 10^-5 M incubated for 72 hrs by spectrometric analysis; assay type: physicochemical; conditions: 50 µM; in short: as §1
[5] = Chemical stability of compound in pH 6 to 8 buffer at 5 x 10^-5 M incubated for 72 hrs by spectrometric analysis; assay type: physicochemical; conditions: pH 6, 72 h, 50 µM; in short: as §1

Cc1ccc2oc(=O)cc(Cn3cc(Cn4c(C)cc(=O)n(Cc5cn(Cc6cc(=O)oc7ccc(C)cc67)nn5)c4=O)nn3)c2c1
MIC [1]: 79.1 µM (≈ 50 µg/mL) | IC50 (HEK293): 1.28 mM

Cc1ccc2c(Cn3cc(Cn4c(=O)n(Cc5cn(Cc6cc(=O)oc7c(C)c(C)ccc67)nn5)c5ccccc54)nn3)cc(=O)oc2c1C
MIC [1]: 2.39 µM (≈ 1.6 µg/mL) | IC50 (HEK293): 3.43 mM | Stability [2]: Stable | Stability [3]: Stable | Stability [4]: Unstable | Stability [5]: Unstable

Cc1ccc2oc(=O)cc(Cn3cc(Cn4c(=O)n(Cc5cn(Cc6cc(=O)oc7ccc(C)cc67)nn5)c5ccccc54)nn3)c2c1
MIC [1]: 2.49 µM (≈ 1.6 µg/mL) | IC50 (HEK293): 3.58 mM | Stability [2]: Stable | Stability [3]: Stable | Stability [4]: Unstable | Stability [5]: Unstable

O=c1cc(Cn2cc(Cn3c(=O)n(Cc4cn(Cc5cc(=O)oc6ccc7ccccc7c56)nn4)c4ccccc43)nn2)c2c(ccc3ccccc32)o1
MIC [1]: 8.76 µM (≈ 6.24 µg/mL) | IC50 (HEK293): 1.13 mM | Stability [2]: Stable | Stability [3]: Stable | Stability [4]: Unstable | Stability [5]: Unstable

NC(=O)c1cnccn1 [PYRAZINAMIDE]
MIC [1]: 25.4 µM (≈ 3.12 µg/mL)

Cc1cc(C)c2c(Cn3cc(Cn4c(C)cc(=O)n(Cc5cn(Cc6cc(=O)oc7cc(C)cc(C)c67)nn5)c4=O)nn3)cc(=O)oc2c1
MIC [1]: 75.7 µM (≈ 50 µg/mL)

COc1ccc2oc(=O)cc(Cn3cc(Cn4c(=O)n(Cc5cn(Cc6cc(=O)oc7ccc(OC)cc67)nn5)c5ccccc54)nn3)c2c1
MIC [1]: 4.64 µM (≈ 3.12 µg/mL) | IC50 (HEK293): 4.12 mM | Stability [2]: Stable | Stability [3]: Stable | Stability [4]: Unstable | Stability [5]: Unstable

Cc1ccc2oc(=O)cc(Cn3cc(Cn4cnc5c4c(=O)n(C)c(=O)n5C)nn3)c2c1
MIC [1]: 115 µM (≈ 50 µg/mL) | IC50 (HEK293): 1.11 mM

Cc1cccc2c(Cn3cc(Cn4cnc5c4c(=O)n(C)c(=O)n5C)nn3)cc(=O)[nH]c12
MIC [1]: 116 µM (≈ 50 µg/mL) | IC50 (HEK293): 5.04 mM

O=c1cc(Cn2cc(Cn3c(=O)n(Cc4cn(Cc5cc(=O)oc6c5ccc5ccccc56)nn4)c4ccccc43)nn2)c2ccc3ccccc3c2o1
MIC [1]: 2.34 µM (≈ 1.67 µg/mL) | IC50 (HEK293): 3.13 mM | Stability [2]: Stable | Stability [3]: Stable | Stability [4]: Unstable | Stability [5]: Unstable

Cc1cccc2c(Cn3cc(Cn4c(C)cc(=O)n(Cc5cn(Cc6cc(=O)[nH]c7c(C)cccc67)nn5)c4=O)nn3)cc(=O)[nH]c12
MIC [1]: 79.3 µM (≈ 50 µg/mL) | IC50 (HEK293): 1.15 mM

Cc1cc(C)c2c(Cn3cc(Cn4c(=O)n(Cc5cn(Cc6cc(=O)oc7cc(C)cc(C)c67)nn5)c5ccccc54)nn3)cc(=O)oc2c1
MIC [1]: 2.39 µM (≈ 1.6 µg/mL) | IC50 (HEK293): 0.943 mM | Stability [2]: Stable | Stability [3]: Stable | Stability [4]: Unstable | Stability [5]: Unstable

Cc1ccc2c(Cn3cc(Cn4c(=O)n(Cc5cn(Cc6cc(=O)oc7cc(C)ccc67)nn5)c5ccccc54)nn3)cc(=O)oc2c1
MIC [1]: 2.49 µM (≈ 1.6 µg/mL) | IC50 (HEK293): 3.52 mM | Stability [2]: Stable | Stability [3]: Stable | Stability [4]: Unstable | Stability [5]: Unstable

Cc1cccc2c(Cn3cc(Cn4c(=O)n(Cc5cn(Cc6cc(=O)[nH]c7c(C)cccc67)nn5)c5ccccc54)nn3)cc(=O)[nH]c12
MIC [1]: 2.5 µM (≈ 1.6 µg/mL) | IC50 (HEK293): 4.34 mM | Stability [2]: Stable | Stability [3]: Stable | Stability [4]: Unstable | Stability [5]: Unstable

Cc1cc(C)c2c(Cn3cc(Cn4cnc5c4c(=O)n(C)c(=O)n5C)nn3)cc(=O)oc2c1
MIC [1]: 111 µM (≈ 49.7 µg/mL)

O=c1cc(Cn2cc(Cn3c(=O)n(Cc4cn(Cc5cc(=O)[nH]c6ccccc56)nn4)c4ccccc43)nn2)c2ccccc2[nH]1
MIC [1]: 10.2 µM (≈ 6.25 µg/mL) | Stability [2]: Stable | Stability [3]: Stable | Stability [4]: Unstable | Stability [5]: Unstable

CN[C@@H]1[C@H](O[C@H]2[C@H](O[C@H]3[C@H](O)[C@@H](O)[C@H](N=C(N)N)[C@@H](O)[C@@H]3N=C(N)N)O[C@@H](C)[C@]2(O)C=O)O[C@@H](CO)[C@H](O)[C@H]1O [STREPTOMYCIN]
MIC [1]: 10.7 µM (≈ 6.25 µg/mL)

O=c1cc(Cn2cc(Cn3c(=O)n(Cc4cn(Cc5cc(=O)oc6ccc(Cl)cc56)nn4)c4ccccc43)nn2)c2cc(Cl)ccc2o1
MIC [1]: 18.3 µM (≈ 12.5 µg/mL) | Stability [2]: Stable | Stability [3]: Stable | Stability [4]: Unstable | Stability [5]: Unstable

COc1ccc2oc(=O)cc(Cn3cc(Cn4c(C)cc(=O)n(Cc5cn(Cc6cc(=O)oc7ccc(OC)cc67)nn5)c4=O)nn3)c2c1
MIC [1]: 75.2 µM (≈ 50 µg/mL) | IC50 (HEK293): 1.52 mM

O=C(O)c1cn(C2CC2)c2cc(N3CCNCC3)c(F)cc2c1=O [CIPROFLOXACIN]
MIC [1]: 9.43 µM (≈ 3.12 µg/mL)

O=c1cc(Cn2cc(Cn3c(=O)n(Cc4cn(Cc5cc(=O)[nH]c6ccc(Cl)cc56)nn4)c4ccccc43)nn2)c2cc(Cl)ccc2[nH]1
MIC [1]: 2.35 µM (≈ 1.6 µg/mL) | IC50 (HEK293): 12.3 mM | Stability [2]: Stable | Stability [3]: Stable | Stability [4]: Unstable | Stability [5]: Unstable

CC(C)c1ccc2oc(=O)cc(Cn3cc(Cn4c(=O)n(Cc5cn(Cc6cc(=O)oc7ccc(C(C)C)cc67)nn5)c5ccccc54)nn3)c2c1
MIC [1]: 2.49 µM (≈ 1.73 µg/mL) | IC50 (HEK293): 3.2 mM | Stability [2]: Stable | Stability [3]: Stable | Stability [4]: Unstable | Stability [5]: Unstable

COc1ccc2oc(=O)cc(Cn3cc(Cn4cnc5c4c(=O)n(C)c(=O)n5C)nn3)c2c1
MIC [1]: 55.6 µM (≈ 25 µg/mL) | IC50 (HEK293): 1.38 mM

Cc1ccc2c(Cn3cc(Cn4c(C)cc(=O)n(Cc5cn(Cc6cc(=O)oc7cc(C)ccc67)nn5)c4=O)nn3)cc(=O)oc2c1
MIC [1]: 79.1 µM (≈ 50 µg/mL)

O=c1cc(Cn2cc(Cn3c(=O)n(Cc4cn(Cc5cc(=O)[nH]c6cc(Cl)ccc56)nn4)c4ccccc43)nn2)c2ccc(Cl)cc2[nH]1
MIC [1]: 2.35 µM (≈ 1.6 µg/mL) | IC50 (HEK293): 4.57 mM | Stability [2]: Stable | Stability [3]: Stable | Stability [4]: Unstable | Stability [5]: Unstable

COc1ccc2c(Cn3cc(Cn4c(=O)n(Cc5cn(Cc6cc(=O)oc7cc(OC)ccc67)nn5)c5ccccc54)nn3)cc(=O)oc2c1
MIC [1]: 2.37 µM (≈ 1.59 µg/mL) | IC50 (HEK293): 4.62 mM | Stability [2]: Stable | Stability [3]: Stable | Stability [4]: Unstable | Stability [5]: Unstable
